From article PMC6558985 (Nature chemical biology, 2019)

Key:
[1] = tested on: Hs-spastin-N386C; assay: Steady-state ATPase activity, NADH-coupled assay, Hs-spastin N386C; format: biochemical, human; settings: 1 mM MgATP
[2] = target: T1, Hs-FIGL1 (Homo sapiens, UniProt Q6PIW4); assay: Steady-state ATPase activity, NADH-coupled assay, Hs-FIGL1; format: biochemical; settings: 10 µM, 0.5 mM MgATP, n = 3
T1 sequence (Q6PIW4 288-674): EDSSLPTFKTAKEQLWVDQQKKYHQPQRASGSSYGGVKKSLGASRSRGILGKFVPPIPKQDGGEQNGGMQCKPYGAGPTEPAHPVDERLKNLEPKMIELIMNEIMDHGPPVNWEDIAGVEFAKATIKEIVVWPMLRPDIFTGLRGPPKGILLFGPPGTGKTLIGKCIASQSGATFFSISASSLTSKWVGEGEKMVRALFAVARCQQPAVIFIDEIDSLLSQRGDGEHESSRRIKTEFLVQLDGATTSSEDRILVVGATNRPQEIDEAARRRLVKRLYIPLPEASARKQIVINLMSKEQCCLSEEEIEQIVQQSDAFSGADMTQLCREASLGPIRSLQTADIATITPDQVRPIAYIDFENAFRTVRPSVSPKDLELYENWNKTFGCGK
Outline: (§1)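 Recombinant AAA protein constructs assayed by steady-state ATPase with NADH-coupled read-out at 0.5 mM MgATP, with test compound at 2 µM or 10 µM. Activity is reported as percent of steady-state ATPase activity, average ± s.d., n = 3.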

[3] = target: Mm-VCP (Mus musculus, UniProt Q01853, I206V); assay: Steady-state ATPase activity, NADH-coupled assay, Mm-VCP; format: biochemical; settings: 10 µM, 0.5 mM MgATP, n = 3
Outline: as §1

[4] = target: Xl-katanin (Xenopus laevis, UniProt Q9PUL2); assay: Steady-state ATPase activity, NADH-coupled assay, Xl-katanin; format: biochemical, X. laevis; settings: 10 µM, 0.5 mM MgATP, n = 3
Outline: as §1

[5] = target: T2, Hs-PCH2 (Homo sapiens, UniProt Q15645); assay: Steady-state ATPase activity, NADH-coupled assay, Hs-PCH2; format: biochemical; settings: 10 µM, 0.5 mM MgATP, n = 3
T2 sequence (Q15645 1-432): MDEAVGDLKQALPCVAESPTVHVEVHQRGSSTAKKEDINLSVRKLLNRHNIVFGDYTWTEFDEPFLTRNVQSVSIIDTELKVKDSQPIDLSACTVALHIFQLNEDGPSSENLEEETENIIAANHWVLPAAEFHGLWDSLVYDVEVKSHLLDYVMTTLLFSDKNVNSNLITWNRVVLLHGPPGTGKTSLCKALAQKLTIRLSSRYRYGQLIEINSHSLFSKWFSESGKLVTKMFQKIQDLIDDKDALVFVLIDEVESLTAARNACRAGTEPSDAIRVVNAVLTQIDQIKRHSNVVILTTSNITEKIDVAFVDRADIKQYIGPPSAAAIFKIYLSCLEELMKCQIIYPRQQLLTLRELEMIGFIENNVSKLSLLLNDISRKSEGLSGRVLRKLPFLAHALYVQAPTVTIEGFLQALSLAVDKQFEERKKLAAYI
Outline: as §1

[6] = target: T3, human VPS4B (Homo sapiens, UniProt O75351); assay: Steady-state ATPase activity, NADH-coupled assay, VPS4B; format: biochemical; settings: 1 mM MgATP, n = 3
T3 sequence (O75351 1-444): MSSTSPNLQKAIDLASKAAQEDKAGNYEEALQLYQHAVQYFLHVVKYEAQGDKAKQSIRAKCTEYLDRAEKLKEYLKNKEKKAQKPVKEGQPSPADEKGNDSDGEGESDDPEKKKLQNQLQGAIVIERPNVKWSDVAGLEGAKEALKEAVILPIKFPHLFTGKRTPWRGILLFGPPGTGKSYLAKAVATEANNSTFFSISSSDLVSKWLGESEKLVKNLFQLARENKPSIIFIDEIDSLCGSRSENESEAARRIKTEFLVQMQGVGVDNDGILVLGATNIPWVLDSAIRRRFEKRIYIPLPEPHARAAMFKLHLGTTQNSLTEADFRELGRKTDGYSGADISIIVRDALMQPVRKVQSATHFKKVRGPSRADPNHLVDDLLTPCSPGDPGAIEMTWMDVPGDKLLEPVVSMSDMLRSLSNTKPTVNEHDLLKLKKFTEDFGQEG

[7] = tested on: HeLa-WT cells; assay: Intercellular bridge analysis; format: cell-based, human; settings: 10 µM, 4.5 hours
Outline: (§2)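 Fixed HeLa Flp-In T-Rex lines expressing GFP-tagged spastin M87e4, either wildtype or N386C. Cells were exposed to 0.1% DMSO or 10 µM test compound for 4.5 h, then stained for acetylated tubulin to mark intercellular bridges and imaged by immunofluorescence. Read-out is the percent of cells with a bridge: >2500 cells per condition, average ± s.d., n = 3.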

[8] = tested on: HeLa-N386C cells; assay: Intercellular bridge analysis; format: cell-based, human; settings: 10 µM, 4.5 hours, average ± s.d., n = 3
Outline: as §2

[9] = tested on: HeLa-WT cells; assay: CellTiter-Glo cell viability assay; format: cell-based, human; settings: 10 µM, 48 h
[10] = tested on: HeLa-WT cells; assay: Microtubule organization; format: cell-based, human; settings: 10 µM, 4 hours
[11] = tested on: HeLa-N386C cells; assay: Live-cell imaging of GFP-spastin puncta in anaphase, HeLa-N386C; format: cell-based, human; settings: 10 µM for 1 hour, 20 min after cleavage furrow ingression

Xl-katanin, sequence (Q9PUL2 whole entry): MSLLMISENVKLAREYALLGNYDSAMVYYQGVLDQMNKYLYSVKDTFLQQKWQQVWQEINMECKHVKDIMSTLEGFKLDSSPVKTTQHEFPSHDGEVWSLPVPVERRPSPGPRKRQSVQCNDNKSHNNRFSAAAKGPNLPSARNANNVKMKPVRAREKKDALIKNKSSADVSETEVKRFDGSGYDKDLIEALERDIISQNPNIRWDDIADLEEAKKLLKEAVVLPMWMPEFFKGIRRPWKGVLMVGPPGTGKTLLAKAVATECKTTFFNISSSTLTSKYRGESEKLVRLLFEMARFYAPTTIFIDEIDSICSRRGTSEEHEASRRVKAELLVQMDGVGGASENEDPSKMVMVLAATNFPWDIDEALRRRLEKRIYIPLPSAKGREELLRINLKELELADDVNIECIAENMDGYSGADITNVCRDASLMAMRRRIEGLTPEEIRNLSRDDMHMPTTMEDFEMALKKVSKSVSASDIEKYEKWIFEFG
Mm-VCP, sequence (Q01853 whole entry I206V): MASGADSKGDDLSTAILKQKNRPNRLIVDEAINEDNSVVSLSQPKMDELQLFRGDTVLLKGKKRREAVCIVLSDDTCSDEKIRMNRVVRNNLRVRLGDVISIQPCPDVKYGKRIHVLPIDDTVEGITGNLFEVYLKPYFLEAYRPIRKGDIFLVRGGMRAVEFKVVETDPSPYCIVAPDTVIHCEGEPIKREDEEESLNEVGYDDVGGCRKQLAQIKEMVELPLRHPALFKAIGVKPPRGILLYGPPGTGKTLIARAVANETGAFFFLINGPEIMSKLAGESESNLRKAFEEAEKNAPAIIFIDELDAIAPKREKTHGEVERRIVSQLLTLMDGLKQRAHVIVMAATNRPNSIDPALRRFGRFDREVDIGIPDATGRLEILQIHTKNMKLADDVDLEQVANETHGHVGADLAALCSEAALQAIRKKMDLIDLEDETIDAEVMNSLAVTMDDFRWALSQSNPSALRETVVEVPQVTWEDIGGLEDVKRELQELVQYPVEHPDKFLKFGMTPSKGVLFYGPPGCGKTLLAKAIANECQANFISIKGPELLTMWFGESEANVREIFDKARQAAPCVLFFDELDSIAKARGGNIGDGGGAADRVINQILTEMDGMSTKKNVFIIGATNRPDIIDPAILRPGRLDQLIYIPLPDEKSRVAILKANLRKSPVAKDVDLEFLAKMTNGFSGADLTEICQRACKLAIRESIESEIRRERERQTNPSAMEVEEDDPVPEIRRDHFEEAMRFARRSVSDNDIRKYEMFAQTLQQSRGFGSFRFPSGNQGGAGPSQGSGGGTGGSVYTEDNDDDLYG

`CC(C)[C@@H]1CN(c2nc(Nc3cc(C(C)(C)C)[nH]n3)c3cc[nH]c3n2)CCN1` [spastazoline, (R)-N-(5-(tert-butyl)-1H-pyrazol-3-yl)-2-(3-isopropylpiperazin-1-yl)-7H-pyrrolo[2,3-d]pyrimidin-4-amine] was tested, and the “potency on Hs-spastin-N386C relative to wildtype (less potent)” value [1] was > 100 fold, the “inhibition of Hs-FIGL1 ATPase activity” value [2] was “did not appreciably inhibit” and the “inhibition of Mm-VCP ATPase activity” value [3] was “did not appreciably inhibit”. The “inhibition of Xl-katanin ATPase activity” value [4] was “did not appreciably inhibit”, the “inhibition of Hs-PCH2 ATPase activity” value [5] was “did not appreciably inhibit” and the “inhibition of ATPase activity of recombinant human VPS4” value [6] was “did not inhibit ATPase activity”. For the same compound, the “increase in number of cells with intercellular bridges compared to DMSO control, HeLa-WT” value [7] was ~ 2 fold, the “percent of cells with an intercellular bridge, HeLa-WT” value ([7]; average ± s.d., n = 3) was 25.2 ± 1.4% and the “percent of cells with an intercellular bridge, HeLa-N386C” value [8] was 13.6 ± 1.4%. For the same compound, the “viability of HeLa cells” value [9] was “did not impact the viability”, the organization of microtubules [10] was “did not result in overt changes in the organization of microtubules” and the “increase in GFP-spastin dots in HeLa-N386C with respect to wildtype” value [11] was 1.6 fold. The “number of GFP-spastin dots, HeLa-N386C” value ([11]; average ± s.e.m.) was 8 ± 3.
